# In the library only some 2.2% were active in any assay of this set; here they are far more common.
# RBBP9 inhibitor = human RBBP9 inhibitors, primary screen, biochemical, fluorescence polarization, FP-Rh probe, HTS. Serine hydrolase RBBP9 (Homo sapiens), O75884. recombinant RBBP9. inhibition, % at 7.94 µM. 0.2% of 220,000 active. AID 1515, 2009;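 active means inhibition above the campaign mean of all tested compounds plus 3 SD, cut at about 14% in these data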;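 further: plate controls were DMSO wells with RBBP9 for no effect and wells lacking RBBP9 protein for full effect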
#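 System: RBBP9 protein | Quantity: 2.5 µM RBBP9 dispensing solution, before mixing | Reagent: FP-Rh probe, 375 nM dispensing solution | Timing: Enzyme-compound preincubation 30 min, then probe labeling 45 min, 25 °C | Measured by: Fluorescence polarization | Read-out: % inhibition | Replication: One well per compound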
# Mdm2 ligase inh = MDM2-luciferase reporter signal enhancers, primary screen, MDM2 E3 ligase inhibitor project, cell-based, luminescence, 1536-well; cell-based MDM2 ubiquitination luciferase reporter, 2 h; 0 = plate control, 100 = twice control, blank-subtracted; signal enhancement, % at 5 µM; E3 ubiquitin-protein ligase Mdm2 (Homo sapiens), Q00987; 0.11% of 210,000 active;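 active means signal enhancement of 30% or more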;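 further: luminescence tracks abundance of the self-degrading MDM2-luciferase fusion protein; higher signal means inhibition of MDM2 E3 ligase activity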
# Target sequence (Q00987 whole entry, looked up, the tested form may be a part): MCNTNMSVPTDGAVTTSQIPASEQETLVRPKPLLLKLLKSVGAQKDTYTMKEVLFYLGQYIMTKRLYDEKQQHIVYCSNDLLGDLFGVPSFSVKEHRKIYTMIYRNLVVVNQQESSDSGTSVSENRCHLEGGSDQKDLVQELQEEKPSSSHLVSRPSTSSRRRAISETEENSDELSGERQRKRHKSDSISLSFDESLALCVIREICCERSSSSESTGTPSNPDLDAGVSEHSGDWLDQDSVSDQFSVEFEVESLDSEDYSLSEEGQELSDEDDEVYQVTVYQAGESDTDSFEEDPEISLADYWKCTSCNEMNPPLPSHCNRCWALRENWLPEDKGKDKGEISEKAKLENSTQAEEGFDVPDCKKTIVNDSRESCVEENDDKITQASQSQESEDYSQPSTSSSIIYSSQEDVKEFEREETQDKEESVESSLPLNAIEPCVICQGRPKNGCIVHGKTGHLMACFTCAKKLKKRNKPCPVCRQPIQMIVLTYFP
#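 Assay system: stable mammalian line carrying autodegrading MDM2–luciferase fusion reporter; amount: 2000 cells seeded into each well; buffer or medium: DMEM; benchmarks: plate control and blank wells; signal: luciferase luminescence; timing: 2 h compound exposure at 37 °C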
# Hsp70 activator = Hsp70 transcriptional activators, primary screen, cell-based, HeLa, Hsp70 promoter luciferase, luminescence, 10 µM | HeLa Hsp70 promoter luciferase reporter; scaled: vehicle 0, proteasome-inhibitor control 100% | activation, % at 10 µM | 0.04% of 200,000 active | AID 1203, 2008;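 active means activation above the mean across all tested compounds plus 3 SD, cutoff set per campaign, cut at about 5.5% in these data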;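 further: 100% = MG132 at 30 µM as the positive control and 0% = DMSO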
# Insulin prom up = insulin promoter activators in MIN6 cells, imaging, high-content screening, mouse beta cells | MIN6 insulin promoter-GFP reporter; stronger effect = higher value | z-score at 5 µM | 0.3% of 190,000 active | AID 1625, 2009;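 active means z-score above 3 at 5 µM with at least 500 cells counted in the well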
# Wee1 stabilizer = Wee1 degradation inhibitors, primary screen, cell-based, HeLa, Wee1K328M-luciferase, luminescence | AID 1321, 2008 | Wee1-like protein kinase (Homo sapiens), P30291 | HeLa Luc-Wee1K328M stability; 100% = proteasome inhibitor MG132 effect | reporter increase, % at 5 µM | 1.2% of 220,000 active;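 active means activation above the mean of all tested compounds plus 3 SD, set per screening run, cut at about 8.8% in these data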;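 further: cells exposed to compound for 20 h before luminescence read; 0% = DMSO alone and 100% = MG132 at 30 µM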
# Insulin prom inh = inhibitors of insulin promoter-driven GFP, primary screen, imaging, TRM-6 cells, eGFP reporter, cell count. reporter expression induced with tamoxifen. inhibition, % at 2 µM. 0.9% of 130,000 active;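 active means inhibition above the mean plus 3 SD, with well images judged a real hit on visual review, cut at about 60% in these data, passing the limit was not always enough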
# RBBP9 confirm = human RBBP9 inhibitors, retest, confirmation, biochemical, fluorescence polarization, FP-Rh probe, triplicate | shares compounds with RBBP9 inhibitor | recombinant RBBP9 | inhibition, % at 7.94 µM | 36% of 410 active | AID 1537, 2009;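 active means inhibition above the hit cutoff derived for the primary screen, cut at about 15% in these data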;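 further: 0% = RBBP9 with DMSO and 100% = wells lacking RBBP9 protein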
# * = called active by the depositor; x = no result shown.
SMILES,RBBP9 inhibitor,Mdm2 ligase inh,Hsp70 activator,Insulin prom up,Wee1 stabilizer,Insulin prom inh,RBBP9 confirm
C=CCn1c(=O)c2c(C)c(C)sc2n2c(Nc3ccc(OC)cc3)nnc12,16*,-10,0,0.13,-1,45,4
CC1(C)CC(CC(=O)Nc2ccc([N+](=O)[O-])cc2)C(=O)O1 (stereo not given),-8,14,0,-0.19,4,-10,x
COCCOC(=O)C1=C(C)NC(=O)N(C(C)=O)C1c1ccc(Cl)cc1 (stereo not given),15*,6,0,-0.57,3,x,8
c1ccc2c(c1)ccc1nnc(SCc3ccc4c(c3)OCO4)n12,5,-18,0,1.3,0,x,x
COc1cc(-c2nc3ccccn3c2/N=C/c2ccc(F)cc2)ccc1O,16*,x,0,-0.98,3,x,11
CCc1ccc(OCC(=O)O/N=C(\N)c2cccnc2)cc1,15*,-7,x,-0.4,-4,x,8
CC(C)c1ccccc1NC(=O)CNCCc1ccc(C(F)(F)F)cc1,17*,x,x,0.17,-3,x,4
Cc1ccc(C(=O)CCNc2ccc(Cl)cc2)o1,2,-4,0,x,1,38,x
Nc1nc(-c2cccnc2)nn1C(=O)CCc1ccccc1,14*,x,0,x,1,-72,6
O=C(CCCn1c(=O)c2ccccc2n(Cc2cccc(F)c2)c1=O)NC1CCN(Cc2ccccc2)CC1,-10,0,0,-0.58,0,x,x
CN(C)c1oc(-c2ccccc2)nc1C#N,-9,-5,0,0.31,0,45,x
COCc1[nH]c(=S)[nH]c(=O)c1C,-10,2,x,0.28,-2,x,x
CCCC(=O)c1ccc(O)cc1O,4,x,x,-1.4,-2,x,x
CCC(NS(=O)(=O)c1ccc(C)cc1)C(=O)Nc1ccc(NC(C)=O)cc1 (stereo not given),16*,-1,0,0.81,-2,35,7
NC1=C(c2ccc([N+](=O)[O-])cc2)C(=O)CO1,4,-13,0,1.2,1,-45,x
O=C(O)c1ccc(N/N=C/c2cn(Cc3ccccc3F)c3ccccc23)cc1,17*,-28,x,-0.21,-2,x,11
O=c1c(C(c2ccccc2)c2c(O)nc3n(c2=O)CCS3)c(O)nc2n1CCS2,-2,-2,0,-0.09,0,-29,x
C=CCN(C(=O)C1=NN(C2CCS(=O)(=O)C2)C(=O)CC1)c1nc(-c2ccc([N+](=O)[O-])cc2)cs1 (stereo not given),-7,3,0,-0.12,4,x,x
CC1(C)Cc2ccccc2C(NN=C2CCCC2)=N1,-1,-7,0,-0.2,0,x,x
Cc1[nH][nH]c(=O)c1C(c1ccc(-c2ccc(Cl)cc2Cl)o1)c1c(C)[nH][nH]c1=O,-12,-12,1,-0.2,0,20,x
CCOC(=O)c1nn(-c2ccc(C)c(C)c2)c(=O)c2c(N)scc12,18*,-13,0,0.2,-1,5,38*
CCN1CCc2c(sc(NC(=O)Nc3ccc(Cl)c(Cl)c3)c2C(N)=O)C1,2,-5,0,x,-2,-208,x
CC/C(=C\C(=O)c1ccncc1)Nc1ccc(O)cc1,47*,-7,0,-1.8,0,-15,5
CC(=O)N1C(C(=O)O)CSC1c1cccc(C)c1 (stereo not given),4,-17,0,0.54,-1,10,x
COc1ccccc1NC(=O)C(=O)N(c1cccnc1)C(C(=O)NC(C)(C)C)c1ccccc1F (stereo not given),-3,-3,0,0.26,-1,x,x

# Source: PubChem BioAssay (several laboratories)
